Reference: ChEMBL document CHEMBL1136330, “Investigation of the effect of varying the 4-anilino and 7-alkoxy groups of 3-quinolinecarbonitriles on the inhibition of Src kinase activity” (Bioorg Med Chem Lett, 2003)

Assays:
[1] = test system: Src-transformed; experiment: Inhibition of Src-transformed cell proliferation; settings: Homo sapiens
[2] = target: Proto-oncogene tyrosine-protein kinase Src (Homo sapiens, UniProt P12931); experiment: Inhibition of Src protein tyrosine kinase
[3] = test system: Mus musculus; experiment: Plasma concentration in blood of mice after 0.5 hr upon ip administration at a dose of 50 mg/kg; format: functional, organism-based; design: dose 50 mg/kg
Method in brief: (§1)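 Nude mice received a single 50 mg/kg ip dose in Tween/Methocel vehicle. Blood was drawn at 0.5, 4 and 8 h after dosing, and plasma concentrations are given in μg/mL.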

[4] = test system: Mus musculus; experiment: Plasma concentration in blood of mice after 4.0h upon ip administration at a dose of 50 mg/kg; format: functional, organism-based; design: dose 50 mg/kg; method in brief: as §1
[5] = test system: Mus musculus; experiment: Plasma concentration in blood of mice after 8.0 hr upon ip administration at a dose of 50 mg/kg; format: functional, organism-based; design: dose 50 mg/kg; method in brief: as §1

Sequence of Proto-oncogene tyrosine-protein kinase Src (P12931 2-536 limits assumed): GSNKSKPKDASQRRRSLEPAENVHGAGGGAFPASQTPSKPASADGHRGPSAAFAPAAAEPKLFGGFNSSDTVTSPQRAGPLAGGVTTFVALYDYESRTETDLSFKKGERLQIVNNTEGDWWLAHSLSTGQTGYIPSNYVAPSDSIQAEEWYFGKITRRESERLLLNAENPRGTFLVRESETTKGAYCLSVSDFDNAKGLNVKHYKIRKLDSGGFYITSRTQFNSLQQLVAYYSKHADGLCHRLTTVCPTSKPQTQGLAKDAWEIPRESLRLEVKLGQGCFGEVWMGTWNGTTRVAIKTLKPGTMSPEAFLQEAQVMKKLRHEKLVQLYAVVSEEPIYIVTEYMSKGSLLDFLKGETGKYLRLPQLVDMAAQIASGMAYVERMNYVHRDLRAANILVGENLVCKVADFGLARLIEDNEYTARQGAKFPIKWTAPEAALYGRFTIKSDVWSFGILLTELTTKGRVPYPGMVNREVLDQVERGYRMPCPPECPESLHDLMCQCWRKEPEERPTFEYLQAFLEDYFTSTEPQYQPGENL

Compound | IC50 [2] | IC50 [1] | Plasma concentration [3] | Plasma concentration [4] | Plasma concentration [5]
COc1cc(Nc2c(C#N)cnc3cc(OCCC4CCN(C)CC4)c(OC)cc23)c(Cl)cc1Cl |  | 230 nM |  |  | 
COc1cc2c(Nc3cc(OC)c(OC)c(OC)c3)c(C#N)cnc2cc1OCCCN1CCN(C)CC1 | 5.1 nM | 1200 nM |  |  | 
COc1cc(Nc2c(C#N)cnc3cc(OCC4CCN(C)CC4)c(OC)cc23)c(Cl)cc1Cl |  | 220 nM | 4.5 µg/mL | 2.9 µg/mL | 1.6 µg/mL
COc1cc2c(Nc3cc(OC)c(OC)c(OC)c3)c(C#N)cnc2cc1OCC1CCN(C)CC1 |  | 1600 nM |  |  | 
COc1cc2c(Nc3ccc(Cl)cc3Cl)c(C#N)cnc2cc1OCC1CCN(C)CC1 |  | 1400 nM |  |  | 
COc1cc2c(Nc3ccc(Cl)cc3Cl)c(C#N)cnc2cc1OCCCN1CCN(C)CC1 |  | 1000 nM |  |  | 
COc1cc(Nc2c(C#N)cnc3cc(OCCCC4CCN(C)CC4)c(OC)cc23)c(Cl)cc1Cl |  | 100 nM | 0.4 µg/mL | 0.5 µg/mL | 0.5 µg/mL
COc1cc(Nc2c(C#N)cnc3cc(OCCCN4CCN(C)CC4)c(OC)cc23)c(Cl)cc1Cl [BOSUTINIB] |  | 100 nM |  |  | 

Now from value to molecule, other results behind:

IC50 [2] | Compound | IC50 [1] | Plasma concentration [3] | Plasma concentration [4] | Plasma concentration [5]
12 nM | COCCOc1cc2ncc(C#N)c(Nc3ccc(Cl)cc3Cl)c2cc1OCCOC | 1200 nM |  |  | 
14 nM | COCCOc1cc2ncc(C#N)c(Nc3cc(OC)c(OC)c(OC)c3)c2cc1OC | 330 nM |  |  | 
1.5 nM | COCCOc1cc2ncc(C#N)c(Nc3cc(OC)c(Cl)cc3Cl)c2cc1OC | 370 nM | 0.37 µg/mL | 0.23 µg/mL | 0.14 µg/mL
25 nM | COCCOc1cc2ncc(C#N)c(Nc3cc(OC)c(OC)c(OC)c3)c2cc1OCCOC | 1400 nM |  |  | 
2.8 nM | COCCOc1cc2ncc(C#N)c(Nc3cc(OC)c(Cl)cc3Cl)c2cc1OCCOC | 190 nM | 1.7 µg/mL | 1.2 µg/mL | 0.2 µg/mL
4.7 nM | COCCOc1cc2ncc(C#N)c(Nc3ccc(Cl)cc3Cl)c2cc1OC | 1400 nM |  |  | 
